# Measurements reported in ChEMBL document CHEMBL1127741, “4-[(Alkylamino)methyl]furo[3,2-c]pyridines: a new series of selective kappa-receptor agonists” (J Med Chem, 1994).
# System: Mus musculus
# Experiment: Antinociceptive activity was measured using the mouse acetylcholine-induced abdominal constriction test following subcutaneous administration of the compound
# Format: functional
# Details: Abdomen, sc
# Method in brief: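 Male/female not stated; mice dosed subcutaneously, then challenged with acetylcholine to provoke abdominal constrictions. Inhibition of constrictions scored, and an ED50 (mg/kg, sc) derived for each compound.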
row,Structure (SMILES),ED50 [µg/kg]
1,O=C(Cc1ccc(Cl)c(Cl)c1)N1CCc2c(O)cccc2C1CN1CCC(O)C1 (stereo unspecified),84
2,O=C(Cc1ccc(Cl)c(Cl)c1)N1CCc2occc2C1CN1CCCC1 (stereo unspecified),30
3,O=C1CCN(CC2c3ccoc3CCN2C(=O)Cc2ccc(Cl)c(Cl)c2)C1 (stereo unspecified),19
4,O=C(Cc1ccc(Cl)c(Cl)c1)N1CCc2occc2[C@H]1CN1CC[C@@H](O)C1,30
5,O=C(Cc1ccc(Cl)c(Cl)c1)N1CCc2occc2C1CN1CCC(O)C1 (stereo unspecified),2
6,O=C(Cc1ccc(Cl)c(Cl)c1)N1CCc2occc2[C@@H]1CN1CC[C@H](O)C1,1.5
7,O=C(Cc1ccc(Cl)c(Cl)c1)N1CCc2c(O)cccc2C1CN1CCCC1 (stereo unspecified),3
8,O=C(Cc1ccc(Cl)c(Cl)c1)N1CCc2occc2C1CN1CC=CCC1 (stereo unspecified),4
9,Cc1cc2c(o1)CCN(C(=O)Cc1ccc(Cl)c(Cl)c1)C2CN1CCC(O)C1 (stereo unspecified),12
10,"O=C(Cc1ccc(Cl)c(Cl)c1)N1CCc2occc2C1CN1CC[C@H](O)C1 (single isomer, unassigned)",1
11,O=C(Cc1ccc(Cl)c(Cl)c1)N1CCC2(CC1CN1CCCC1)OCCO2 (stereo unspecified),1
